Assay outcomes (PubChem BioAssay)
Most compounds without a hit are left out; they make up all but 1.8% or so of the library.
DNMT1 block: DNMT1 (human) enzyme inhibition; DNMT1 molecular beacon, Hinp1I cleavage, fluorescence; inhibition (reported as % activation of signal), % at 10 µM; hit rate 0.83% among 360,000; AID 588458; in the data active means inhibition above about 50%
Scp1 inh: Scp-1 (human) phosphatase inhibition. AID 493091. Recombinant Scp1, phosphopeptide, malachite green phosphate absorbance. Q9GZU7. inhibition, % at 20 µM. hit rate 0.88% among 340,000;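 active means inhibition above about 50% at 20 µM, limit read from the data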;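 further: plate controls were DMSO wells with enzyme for no effect and wells lacking enzyme for full effect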
Target sequence (Q9GZU7 76-261 limits assumed): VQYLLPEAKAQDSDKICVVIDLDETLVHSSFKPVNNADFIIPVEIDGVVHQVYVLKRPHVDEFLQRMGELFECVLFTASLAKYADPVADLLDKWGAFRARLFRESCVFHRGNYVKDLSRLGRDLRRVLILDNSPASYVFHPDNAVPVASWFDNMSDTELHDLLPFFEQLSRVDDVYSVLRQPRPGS
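System: SCP-1 catalytic domain; Reagent: Phospho 17-mer peptide substrate; Doses: one concentration, 20 µM, with 1.0% DMSO; Incubation: 45 min room-temperature reaction, 5 min colour, 30 min stabiliser; Signal: Phosphate-binding colour reagent, absorbance read at 630 nm.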
SUMO1 PPI mod: modulators of human SUMO1-mediated protein-protein interactions; P63165; SUMO1 binding to a labelled peptide, TR-FRET, 1 h; inhibition, % at 20 µM; hit rate 0.33% among 360,000; in the data active means inhibition above about 37%
Target sequence (P63165 whole entry, looked up): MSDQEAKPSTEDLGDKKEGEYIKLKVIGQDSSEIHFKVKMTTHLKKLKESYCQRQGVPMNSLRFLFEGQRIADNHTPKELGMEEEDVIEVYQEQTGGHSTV
STEP block: STEP (human) phosphatase inhibition; recombinant STEP, OMFP fluorogenic substrate, fluorescence; hit rate 0.25% among 360,000; AID 588621; inhibition, % at 20 µM; P54829;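 active means inhibition at 20 µM, scaled per plate between control wells, above about 37%, limit read from the data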;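 further: 0% = DMSO with enzyme and substrate and 100% = substrate only without enzyme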
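Material: STEP (striatal-enriched tyrosine phosphatase) enzyme, cell-free | Medium: 50 mM Bis-Tris pH 6.0 with 2.5 mM DTT and 0.005% Tween 20 | Read-out: Percent inhibition scaled to no-enzyme and uninhibited-enzyme controls, plate-pattern corrected | Signal: Fluorescence read at 480 nm ex / 540 nm em | Times: 20 min reaction, room temperature, in the dark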
LMPTP inh: LMPTP (human) inhibition; hit rate 0.22% among 360,000; P24666; recombinant LMPTP-A, OMFP fluorogenic substrate, fluorescence intensity; inhibition, % at 20 µM;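 active means compounds that cut the enzyme signal by at least half of the control window in the single-dose screen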;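 further: plate controls were DMSO wells with enzyme plus substrate for no effect and substrate without enzyme for full effect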
Target sequence (P24666 whole entry, looked up): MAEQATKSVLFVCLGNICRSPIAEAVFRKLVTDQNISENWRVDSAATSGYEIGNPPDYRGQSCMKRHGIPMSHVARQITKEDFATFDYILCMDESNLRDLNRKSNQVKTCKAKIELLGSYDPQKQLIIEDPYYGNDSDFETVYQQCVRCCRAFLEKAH
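Test system: LMPTP-A, protein tyrosine phosphatase of low molecular weight; Input: 0.625 nM enzyme; Incubation: 50 min dark incubation at room temperature; Signal: endpoint fluorescence intensity from OMFP dephosphorylation; Read-out basis: % inhibition versus control wells.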
DNMT1 interf DR: shows spectral interference in the DNMT1 beacon assay | shares compounds with DNMT1 block | molecular beacon fluorescence, spectral interference counter-screen | IC50, µM | 200 tested, under 10 active; call rule not given here
DNMT1 confirm: confirmation of human DNMT1 inhibitors | shares compounds with DNMT1 block | DNMT1 molecular beacon HinP1I cleavage, fluorescence | inhibition, % at 10 µM | hit rate 8% among 2,300 | AID 602385;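 active means average inhibition of at least 30% in the single-concentration confirmation test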
DNMT1 interf: shows spectral interference in the DNMT1 beacon assay | shares compounds with DNMT1 block | AID 602387 | activation (fluorescence interference), % at 10 µM | hit rate 1% among 2,300 | DNMT1 molecular beacon spectral interference counterscreen, fluorescence 485/520;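 active means activation of at least 30% at 10 µM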;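 further: DNMT1 catalytic domain with a HinP1I cleavage step and a FAM/dabcyl DNA beacon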
* hit, by the source's call; nt = not tested or not shown.

SMILES	DNMT1 block	Scp1 inh	SUMO1 PPI mod	STEP block	LMPTP inh	DNMT1 confirm	DNMT1 interf	others
O=C1N/C(=C/c2ccc(Br)cc2)C(O)=C1C=NCc1ccccc1	62*	-2	-3	-2	0	0	1
COc1ccc(NC(=O)CSc2nnc(C)c3ccccc23)cc1	-1	0	-1	-1	-1	nt	nt
O=C(Nc1ccccn1)c1csc2c1CCCC2	3	-2	11	2	0	nt	nt
CCCn1c(N)c(C(=O)CSc2nncs2)c(=O)[nH]c1=O	2	-8	-3	2	-1	nt	nt
CCCCCCn1c(=O)[nH]c2nc3cc(N)c(C)cc3nc2c1=O	63*	-3	-24	-199	-11	74*	118*
O=C(N/N=C/c1cn(Cc2cccc(F)c2)c2ccccc12)c1cc(O)cc(O)c1	93*	77*	53*	98*	43	121*	0	DNMT1 interf DR=>99
Cc1ccc(-c2nnc(-c3ccc(NC(=O)Cc4cccs4)cc3)o2)cc1	49	37	-1	4	4	7	-1
CCOC(=O)c1cccc(NC(=O)c2ccc(-n3cnnn3)cc2)c1	17	8	3	0	-2	nt	nt
CCN(CC)CCC(=O)Nc1cccc2c1C(=O)c1ccccc1C2=O	73*	-4	-36	3	1	53*	1	DNMT1 interf DR=>99
O=C(Nc1ccc(O)c2c(=O)cc(-c3cccc(Cl)c3)oc12)c1ccccc1Cl	54*	-8	0	5	1	2	-2
CCOC(=O)C1=CCN(S(=O)(=O)c2ccc(F)cc2)C1c1ccc(F)cc1 (configuration not stated)	nt	nt	5	nt	0	nt	nt
COc1ccc(C(CNC(=O)COc2ccccc2C#N)N2CCOCC2)cc1 (configuration not stated)	104*	-6	-3	-1	1	6	8
COc1cc2cc(Oc3ccc4ccc(=O)oc4c3)c(=O)oc2cc1O[C@@H]1O[C@H](CO)[C@@H](O)[C@H](O)[C@H]1O	105*	24	4	1	2	61*	-1	DNMT1 interf DR=>99
Cc1c(-c2ccccc2)n[nH]c1C(=O)NN	0	-7	4	-2	-3	nt	nt
N#CC(=C1C=CC(=NO)C(Cl)=C1)c1ccccc1	-17	nt	-2	2	0	nt	nt
O=C(OCc1ccccc1)/C(=C/c1cccc2ccccc12)NC(=O)c1ccccc1	-3	-8	-6	-2	3	nt	nt
COc1cccc(NS(=O)(=O)c2ccc3c(c2)C2C=CCC2C(c2ccc(C(=O)O)cc2)N3)c1 (configuration not stated)	90*	14	44*	6	9	28	2	DNMT1 interf DR=>99
Cc1sc2nc(SCC(=O)N(C)c3ccccc3)n(C)c(=O)c2c1C	0	-3	8	0	1	nt	nt
CC(C)COc1ccc(-c2nn(-c3ccccc3)cc2/C=C2/SC(=S)N(CC(=O)O)C2=O)cc1	65*	11	21	9	38	67*	-9	DNMT1 interf DR=>99
O=C(Nc1cccc(S(=O)(=O)N2CCCC2)c1)[C@@H]1O[C@H](CO)[C@@H](O)[C@H]1O	3	nt	-8	-3	-1	nt	nt
CCOC(=O)C1CCN(c2c(NCCCN3CCCCC3)c(=O)c2=O)CC1	93*	-7	-2	3	0	4	2
N#Cc1cccc(NC(=O)CSc2nnc(C3CC3)n2C2CC2)c1	0	-3	-2	3	1	nt	nt
Cc1ccc(C(=O)OCc2nc3ccsc3c(=O)[nH]2)o1	6	11	1	1	-2	nt	nt
COc1ccc(N2CCN(S(=O)(=O)c3ccc(-c4cnc(C5CC5)o4)cc3)CC2)cc1	74*	14	3	8	3	4	4
CCNC(=O)C1(C)CCCN(C(=O)c2oc3ccccc3c2C)C1 (configuration not stated)	3	nt	5	-1	-1	nt	nt
SMILES	DNMT1 block	Scp1 inh	SUMO1 PPI mod	STEP block	LMPTP inh	DNMT1 confirm	DNMT1 interf	others
CCc1nn(CC(=O)NC(C)CCc2ccccc2)c(=O)c2cc3cc(F)ccc3n12 (configuration not stated)	53*	-2	4	3	1	2	1
O=C(/C=C/c1ccc([N+](=O)[O-])cc1)Nc1cccc(C(=O)Nc2ccccc2C(=O)O)c1	0	-8	12	0	1	nt	nt
CCCCc1c(-c2ccccc2OC)ncn1C1CCCC1	nt	nt	1	nt	3	nt	nt
Cc1cccc(Cl)c1OCCCn1ccnc1	67*	-8	-1	1	0	2	1
CSc1nnc(-c2ccccc2)n1N	2	-8	-7	-8	-2	nt	nt
CCC(C)(C(=O)NC1CCCC1)N(Cc1cccs1)C(C)=O (configuration not stated)	3	-2	-1	2	-1	nt	nt
CC(C)(C)OC(=O)N1CCC(CNC(=O)c2cccs2)CC1	0	-7	5	-1	0	nt	nt
C/C(CC1CC(COCC(C)C)OC1=O)=N\Nc1nc(-c2ccccc2)cs1 (configuration not stated)	-18	-4	2	0	1	nt	nt
Nc1c(C(=O)O)ccc2c1C(=O)c1ccccc1C2=O	-1	0	10	8	9	nt	nt
Cc1cc(O)c(-c2cc(C(=O)Nc3cccnc3)[nH]n2)cc1C	-3	-2	2	0	1	nt	nt
CC(=O)Nc1ccc(N2C(=O)c3cccc4c(O)ccc(c34)C2=O)cc1	51*	12	-105	-32	-1	106*	99*
Cc1ccc(F)cc1C(=O)N1CCCC(c2cc(C(=O)NCc3ccccc3)no2)C1 (configuration not stated)	-5	nt	-4	-1	-1	nt	nt
COc1cc(/C=C2/C(=O)NN(c3ccc(F)cc3)C2=O)cc(Cl)c1O	5	-6	-44	3	4	nt	nt
COc1ccc2ccccc2c1C1NC(=O)NC(C)=C1[N+](=O)[O-] (configuration not stated)	0	-7	-23	-2	0	nt	nt
CC(OC(=O)CCN=C1NS(=O)(=O)c2ccccc21)C(=O)c1ccccc1 (configuration not stated)	72*	-6	7	-1	-1	4	2
CCn1c(SCC(=O)Nc2cc(F)ccc2C)nnc1-c1ccccc1O	56*	-11	-1	24	0	1	1
Cc1ccc(N=C2NC(=O)/C(=C/C=C/c3ccco3)S2)cc1	87*	34	11	6	6	2	4
O=C(NCc1ccc2c(c1)OCO2)C1CCN(C(=O)Nc2ccc(Cl)cc2)CC1	75*	-3	0	1	-1	6	1
COc1cc(/C=N/NC(=O)c2nnn(-c3nonc3N)c2C)ccc1OCc1ccc(Cl)cc1	58*	nt	4	8	20	-1	-1
